Reference: paper PMC4263960 (Pediatric blood & cancer, 2013)
pIC50: −log10 of the molar value. Like-named read-outs stand apart in the source and are kept apart here.

Tests used:
[1] = system: OS-31 osteosarcoma xenograft; experiment: PPTP in vivo xenograft testing, OS-31; set-up: species or system mice
[2] = system: PPTP solid tumor xenografts; experiment: PPTP in vivo testing, solid tumor xenograft panels summary; set-up: species or system mice
[3] = system: Rh36 EMB rhabdomyosarcoma xenograft; experiment: PPTP in vivo xenograft testing, Rh36; set-up: species or system mice
[4] = system: Rh41 cell line; experiment: DIMSCAN in vitro cytotoxicity testing, Rh41; format: cell-based
Procedure, shortened: (§1)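 Test compound incubated with cells of a 24-line pediatric cancer panel for 96 h at 0.1 nM to 1 μM, then assessed by DIMSCAN. Relative IC50 (rIC50) derived per line. Panel comparison value is the panel rIC50 divided by the rIC50 of each cell line.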

[5] = system: D456 glioblastoma xenograft; experiment: PPTP in vivo xenograft testing, D456; set-up: species or system mice
[6] = system: Karpas-299 cell line; experiment: DIMSCAN in vitro cytotoxicity testing, Karpas-299; format: cell-based
Procedure, shortened: as §1

[7] = cited from earlier work
[8] = system: CCRF-CEM cell line; experiment: DIMSCAN in vitro cytotoxicity testing, CCRF-CEM; format: cell-based; conditions: for pIC50: Homo sapiens, CCRF-CEM, 96 h
Procedure, shortened: as §1

[9] = system: NB-EBc1 neuroblastoma xenograft; experiment: PPTP in vivo xenograft testing, NB-EBc1; set-up: species or system mice; conditions: NB-EBc1
[10] = 1 mg/kg IP Q4Dx3 repeated at Day 21

Compound: C=C1C[C@@H]2CC[C@@]34C[C@H]5O[C@H]6[C@@H](O3)[C@H]3O[C@H](CC[C@@H]3O[C@H]6[C@H]5O4)CC(=O)C[C@@H]3[C@@H](OC)[C@@H](C[C@H](O)CN)O[C@H]3C[C@H]3O[C@@H](CC[C@@H]1O2)C[C@@H](C)C3=C [Eribulin]
- EFS activity ([1]; 1 mg/kg IP): Int (Intermediate activity = criteria (a) and (b) above, but not having a net reduction in median tumor volume for treated animals at the end of the study)
- Response activity ([1]; 1 mg/kg IP): Int (intermediate activity by a score of ≥2 but <6)
- T/C volume activity ([1]; 1 mg/kg IP): Int (Intermediate activity = T/C ≤0.45 but >0.15)
- EFS T/C [1, 10]: >2.6
- Median final RTV (CD45%) [1, 10]: 1.8
- Tumor volume T/C ([1]; 1 mg/kg IP, Day 21 or earlier): 0.27
- xenografts with CR or maintained CR ([2]; Ewing sarcoma xenografts): four of five
- xenografts with CR or maintained CR ([2]; Ewing sarcoma xenografts, listed as eribulin): 4 of 5
- xenografts with high EFS T/C activity ([2]; evaluable Ewing sarcoma xenografts): three of four
- xenografts with high EFS T/C activity ([2]; evaluable osteosarcoma xenografts): three of five
- xenografts with significant difference in EFS distribution compared to control ([2]; evaluable solid tumor xenografts, 1 mg/kg): 29 of 35
- xenografts with CR or maintained CR ([2]; glioblastoma xenografts): two of four
- xenografts with high EFS T/C activity ([2]; glioblastoma xenografts): two of four
- xenografts with CR or maintained CR ([2]; osteosarcoma xenografts): three of six
- xenografts with high activity ([2]; osteosarcoma xenografts): three
- xenografts with CR or maintained CR ([2]; rhabdomyosarcoma xenografts): six of seven
- xenografts with MCR ([2]; rhabdomyosarcoma xenografts): 6 of 7
- xenografts with high EFS T/C activity ([2]; rhabdomyosarcoma xenografts): six of seven
- lines with high EFS T/C activity ([2]; solid tumor models): 17
- lines with intermediate EFS T/C activity ([2]; solid tumor models): seven
- xenografts with objective response ([2]; solid tumor xenografts, 1 mg/kg): 18 of 35
- EFS activity ([3]; 1 mg/kg IP): High (High activity requires: (a) an EFS T/C >2; (b) a significant difference in EFS distributions, and (c) a net reduction in median tumor volume for animals in the treated group at the end of treatment as compared to at treatment initiation)
- Response activity ([3]; 1 mg/kg IP): High (A high level of activity is indicated by a score of 6 or more)
- T/C volume activity ([3]; 1 mg/kg IP): High (High activity = T/C ≤0.15)
- EFS T/C [3, 10]: >6.3
- Median final RTV (CD45%) [3, 10]: 0.0
- Tumor volume T/C ([3]; 1 mg/kg IP, Day 21 or earlier): 0.10
- pIC50 ([4]; Homo sapiens, Rh41, 96 h, read-out: rIC50): 9.85
- Panel rIC50/Line rIC50 ([4]; Rh41): 2.00
- Relative in/out% ([4]; Rh41): −70%
- Ymin % (observed) ([4]; Rh41): 6.63%
- EFS activity ([5]; 1 mg/kg IP): Int (Intermediate activity = criteria (a) and (b) above, but not having a net reduction in median tumor volume for treated animals at the end of the study)
- Response activity ([5]; 1 mg/kg IP): Int (intermediate activity by a score of ≥2 but <6)
- T/C volume activity ([5]; 1 mg/kg IP): Low (Low activity = T/C >0.45)
- EFS T/C [5, 10]: 3.4
- Median final RTV (CD45%) [5, 10]: >4
- Time to event [5, 10]: 19.8
- Tumor volume T/C ([5]; 1 mg/kg IP, Day 21 or earlier): 1.00
- pIC50 ([6]; Homo sapiens, KARPAS-299, 96 h, read-out: rIC50): > 10.00
- Panel rIC50/Line rIC50 ([6]; Karpas-299): >2.74
- Relative in/out% ([6]; Karpas-299): −100%
- Ymin % (observed) ([6]; Karpas-299): 0.03%
- systemic exposure (AUC) ([7]; humans, 1.4 mg/m^2 dose): approximately 790 ng hour/ml
- serum half-life ([7]; patients): 37.8 h
- Panel rIC50/Line rIC50 ([8]; CCRF-CEM (1)): 0.17
- Relative in/out% ([8]; CCRF-CEM (1)): −100%
- Ymin % (observed) ([8]; CCRF-CEM (1)): 0.01%
- Panel rIC50/Line rIC50 ([8]; CCRF-CEM (2)): 0.14
- Relative in/out% ([8]; CCRF-CEM (2)): −100%
- Ymin % (observed) ([8]; CCRF-CEM (2)): 0.02%
- pIC50 ([8]; read-out: rIC50, CCRF-CEM (1) ALL): 8.79
- pIC50 ([8]; read-out: rIC50, CCRF-CEM (2) ALL): 8.73
- EFS activity ([9]; 1 mg/kg IP): Low (Low activity = EFS T/C <2)
- Response activity ([9]; 1 mg/kg IP): Low (low activity by a score of <2)
- T/C volume activity ([9]; 1 mg/kg IP): Low (Low activity = T/C >0.45)
- EFS T/C [9, 10]: 1.1
- Median final RTV (CD45%) [9, 10]: >4
- Time to event [9, 10]: 4.5
